For eight compounds, inhibition results are on record in ChEMBL document CHEMBL1122951, “Synthesis of new polyoxin derivatives and their activity against chitin synthase from Candida albicans” (J Med Chem, 1985).

The target of experiment [1] is Chitin synthase 1 (Candida albicans) (UniProt P23316). Description: Inhibitory activity against chitin synthase from Candida albicans at a concentration 100 uM. In short, it runs like this:
(§1)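 Membrane preparation from C. albicans grown in liquid shake culture in Sabouraud broth, pH 6.5, washed in 0.2 M Tris-HCl pH 7.5 and broken with glass beads. Chitin synthase trypsin-activated just before assay. Substrate UDP-GlcNAc 0.5 mM. Percent inhibition at the stated inhibitor concentration, mean of triplicate assays.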

Experiment [2] shares this target. Description: Inhibitory activity against chitin synthase from Candida albicans at a concentration 25 uM. The essentials: as §1
For experiment [3] the target is unchanged. Description: Inhibitory activity against chitin synthase from Candida albicans at a concentration 5 uM. In short, it runs like this: as §1

Chitin synthase 1 (Candida albicans), sequence (P23316 whole entry, looked up): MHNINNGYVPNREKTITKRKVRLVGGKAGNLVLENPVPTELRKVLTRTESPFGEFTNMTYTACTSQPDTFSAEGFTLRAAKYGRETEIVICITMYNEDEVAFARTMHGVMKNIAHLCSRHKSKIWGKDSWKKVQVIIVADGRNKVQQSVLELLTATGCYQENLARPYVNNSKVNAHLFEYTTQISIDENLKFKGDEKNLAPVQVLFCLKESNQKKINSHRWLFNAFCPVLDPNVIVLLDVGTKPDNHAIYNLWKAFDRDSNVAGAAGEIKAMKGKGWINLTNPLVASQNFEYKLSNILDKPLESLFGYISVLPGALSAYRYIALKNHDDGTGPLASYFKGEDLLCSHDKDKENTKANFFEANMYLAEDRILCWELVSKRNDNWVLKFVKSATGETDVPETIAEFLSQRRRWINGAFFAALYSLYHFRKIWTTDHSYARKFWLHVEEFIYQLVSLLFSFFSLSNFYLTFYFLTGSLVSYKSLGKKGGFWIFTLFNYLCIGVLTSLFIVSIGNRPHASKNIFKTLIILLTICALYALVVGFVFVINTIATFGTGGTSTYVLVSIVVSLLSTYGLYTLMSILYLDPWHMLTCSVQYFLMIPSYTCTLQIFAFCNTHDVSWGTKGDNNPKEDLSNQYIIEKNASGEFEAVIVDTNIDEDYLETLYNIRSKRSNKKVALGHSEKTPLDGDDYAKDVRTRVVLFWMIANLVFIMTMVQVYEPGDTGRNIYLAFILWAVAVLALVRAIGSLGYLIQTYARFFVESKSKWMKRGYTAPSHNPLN

In the case of `N[C@@H](C(=O)N[C@@H](C(=O)O)[C@H]1O[C@@H](n2ccc(=O)[nH]c2=O)[C@H](O)[C@@H]1O)[C@H](O)Cc1ccc(O)cc1`, the inhibition was determined as 100% in experiment [1], 96% in experiment [2] and 79% in experiment [3].

In the case of `C[C@@H](N)CNC(C(=O)O)C1OC(n2ccc(=O)[nH]c2=O)C(O)C1O` (some centres undefined), the inhibition came out at 2% in experiment [1], 0% in experiment [2] and 0% in experiment [3].

In the case of `C[C@@H](O)[C@H](N)C(=O)N[C@@H](C(=O)O)[C@H]1O[C@@H](n2ccc(=O)[nH]c2=O)[C@H](O)[C@@H]1O`, the inhibition is 53% in experiment [1], 26% in experiment [2] and 8% in experiment [3].

For the compound `C[C@H](N)C(=O)N[C@@H](C(=O)O)[C@H]1O[C@@H](n2ccc(=O)[nH]c2=O)[C@H](O)[C@@H]1O`, the inhibition stood at 45% in experiment [1], 20% in experiment [2] and 0% in experiment [3].

In the case of `C[C@H](N)C(=O)N(C)[C@@H](C(=O)O)[C@H]1O[C@@H](n2ccc(=O)[nH]c2=O)[C@H](O)[C@@H]1O`, the inhibition in experiment [1], in experiment [2] and in experiment [3] was 0% each time.

As to `C[C@@H](N)C(=O)N[C@@H](C(=O)O)[C@H]1O[C@@H](n2ccc(=O)[nH]c2=O)[C@H](O)[C@@H]1O`, the inhibition in experiment [1], in experiment [2] and in experiment [3] was 0% in each case.

Take `NC(=O)NCCC[C@@H](N)C(=O)N[C@H](C(=O)O)[C@H]1O[C@@H](n2ccc(=O)[nH]c2=O)[C@H](O)[C@@H]1O`: the inhibition in experiment [1], in experiment [2] and in experiment [3] was 0% each time.

For the compound `NC(=O)NCCC[C@@H](N)C(=O)N[C@@H](C(=O)O)[C@H]1O[C@@H](n2ccc(=O)[nH]c2=O)[C@H](O)[C@@H]1O`, the inhibition in experiment [1] was 80%; in experiment [2], 37%; in experiment [3], 0%.
